This is an account of results in paper PMC7001660 (Molecular cell, 2019).

The test deals with M2 anti-FLAG antibody. Put plainly: Prot-MaP on-chip limit of detection. It counts as binding, mouse. The settings on record: for fluorescence signal relative to WT: quantified fluorescence medians across M2 concentrations, Fig. 2B. An outline of the steps: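 Run at 25°C: M2 at 1, 3.2, 10, 32, 100nM (45 min each), each followed by wash and 35nM Alexa555 anti-mouse secondary (37 min). Zero-primary secondary gives baseline. Per-variant cluster medians used; threshold 3σ above negative-set mean; LoD by inter/extrapolation.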

DYKDEDLL [superFLAG]: the “fluorescence signal relative to WT” value is “much higher signal than WT”. Further, where the note is “LoD of WT FLAG (DYKDDDDK) relative to variant”, the “fold lower LoD than WT” value is on record as 7.9 fold.

Consider “DYKDDDDKGDYKDHD [2xFLAG, reference compound]”, for which the “fluorescence signal relative to WT” value is on record as “much higher signal than WT”.
